High-throughput results as filed in PubChem.
proCasp3 act: activators of human procaspase-3 | P42574 | recombinant procaspase-3 D3A, Ac-DEVD-pNA absorbance 405 nm | activation, % at 8.5 µM | hit rate 0.11% among 330,000 | AID 463141;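 active = activation above the mean of all tested compounds plus 3 SD, cut at about 21% in these data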;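 note: 0% = DMSO alone and 100% = DMSO wells spiked with extra 5 µM PC-3 D3A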
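Test system: Procaspase-3 D3A mutant; medium: Zinc-free HEPES/NaCl buffer with 0.01% Triton X-100 at pH 7.4; reagent: DEVD-pNA substrate; doses: one concentration, 8.5 µM nominal, 0.8% DMSO; times: 1 h preincubation plus 2 h reaction at 25 °C; signal: Epi-absorbance at 405 nm of released p-nitroaniline, 0 and 120 min; replicates: singlicate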
GSTO1 inh: counter-screen for RBBP9 inhibitors: inhibitors of human GSTO1; P78417; recombinant GSTO1, activity-based probe fluorescence polarization; inhibition, % at 5.96 µM; hit rate 1.1% among 300,000; AID 1974;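 active = inhibition above the campaign mean inhibition plus 3 SD, cut at about 35% in these data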;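 note: 0% = GSTO1-1 with DMSO and 100% = wells lacking GSTO1-1 enzyme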
proCasp7 act: counter-screen: procaspase-7 (human) activation | P55210 | recombinant procaspase-7, Ac-DEVD-pNA absorbance 405 nm; D23A/D198A/D206A triple mutant, cannot self-cleave; scale: DMSO 0, 5 µM enzyme 100 | activation, % at 8.5 µM | hit rate 0.093% among 330,000 | AID 463210;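 active = percent activation above the screen-wide mean plus 3 SD, cut at about 25% in these data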
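Assay system: Uncleavable procaspase-7 mutant enzyme / Input: 2 µM procaspase-7 mutant as dispensed / Dosing: single nominal 8.5 µM compound dose, 0.8% DMSO final / Timing: 1 h enzyme–compound preincubation and 2 h substrate reaction, both 25 °C / Detection: p-Nitroaniline absorbance at 405 nm, read at 0 and 120 min / Replication: singlicate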
Apaf-1 inh: blocks human Apaf-1 apoptosome activity; reconstituted apoptosome caspase-3 activity, DEVD-Rh110 fluorescence; inhibition, % at 20 µM; hit rate 0.71% among 330,000; AID 489030; active = inhibition of at least 40% at 20 µM;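 note: plate controls were DMSO wells for no effect and DEVD-CHO caspase inhibitor wells for full effect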
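System: Apoptosome proteins | Medium: Hepes pH 7.5 with detergent and BSA | Also added: Cytochrome c trigger plus (Z-DEVD)2-Rh110 caspase-3 substrate | Incubation: 30 min compound preincubation, 50 min activation, room temperature | Detection: Rhodamine 110 fluorescence at Ex 480/Em 540 nm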
EBNA-1 inhibitor: blocks EBNA-1 binding to DNA. EBNA-1 DNA binding, fluorescence polarization. inhibition, % at 14.8 µM. hit rate 0.34% among 300,000; in the data active = inhibition above about 28%
ZTA DNA inh: ZTA (EBV) inhibition in EBNA-1 counter-screen; hit rate 0.15% among 320,000; inhibition, % at 11 µM; AID 2234; ZTA-DNA binding, fluorescence polarization; P03206; in the data active = inhibition above about 33%
GSTO1 inh conf: confirmation of human GSTO1 inhibitors; shares compounds with GSTO1 inh; AID 2176; hit rate 54% among 2,400; recombinant GSTO1, probe fluorescence polarization; inhibition, % at 5.96 µM;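 active = inhibition above the primary screen's cutoff, its mean inhibition plus 3 SD, cut at about 35% in these data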;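 note: loss of polarization as inhibitors block binding of rhodamine sulfonate ester activity probe; 0% = GSTO1 with DMSO and 100% = wells lacking GSTO1 enzyme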
Zta DNA confirm: confirmation of Epstein-Barr virus ZTA DNA binding inhibitors; shares compounds with ZTA DNA inh; Zta-ZRE DNA binding, fluorescence polarization; inhibition, % at 11.1 µM; hit rate 30% among 320; AID 2361;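 active = mean inhibition across triplicate runs above the hit threshold derived for the original primary screen, cut at about 33% in these data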;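 note: 0% = Zta with DMSO and 100% = wells lacking Zta protein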
EBNA1 counter: counter-screen for ZTA inhibitors: EBNA-1 DNA binding inhibition; shares compounds with ZTA DNA inh; fluorescence polarization; inhibition, % at 14.8 µM; 320 tested, under 10 active; AID 2362
Apaf-1 inh conf: confirmation of Apaf-1 inhibitors | shares compounds with Apaf-1 inh | reconstituted apoptosome, caspase-3 DEVD-Rh110 fluorescence | inhibition, % at 20 µM | hit rate 25% among 1,800 | AID 504614;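 active = mean inhibition of at least 40% at 20 µM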;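 note: plate controls were DMSO wells for no effect and DEVD-CHO caspase inhibitor control wells for full effect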
Rh110 interf inh: Rh110 signal interference in Apaf-1 inhibitor counter-screen; shares compounds with Apaf-1 inh; Rh110 fluorescence interference, quenched caspase reaction; activation (fluorescence interference), % at 20 µM; 1,800 tested, under 10 active; AID 504615;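 active = signal rise of 40% or more at 20 µM, treated as a fluorescence artifact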
Fluor interf inh: Apaf-1 inhibitor counter-screen fluorescence artifact; shares compounds with Apaf-1 inh; fluorescence interference counterscreen, Apaf-1 assay format; IC50, µM; 460 tested, under 10 active
Active calls of the source: *; . = no result shown. This is a sample that favours compounds with a hit; in the whole collection about 1.8% have one here. Unless noted, the rule behind the calls is not given here.

SMILES	proCasp3 act	GSTO1 inh	proCasp7 act	Apaf-1 inh	EBNA-1 inhibitor	ZTA DNA inh	GSTO1 inh conf	Apaf-1 inh conf	Rh110 interf inh	Fluor interf inh	others
Cc1ccc(C(C)(C)C)cc1S(=O)(=O)N1CCC(C(=O)N2CCN(c3ccc(O)cc3)CC2)CC1	-15.6	.	-33.6	18.5	.	-20.4	.	.	.	.
O=C1C(O)=C(O)C(=O)c2ccccc21	-8.9	81.0*	-5.0	92.1*	6.8	-2.1	68.0*	66.8*	7.2	>100
O=C(Cc1ccsc1)NCc1ccccc1F	3.4	1.1	6.7	-1.9	-1.4	17.1	.	.	.	.
COc1ccc(Cl)cc1C(=O)NCCN(C)C	10.7	4.0	-7.1	5.3	-0.2	-0.6	.	.	.	.
N#Cc1c(N2CCCC2)nc(N)c2c(N)nc(N3CCCC3)cc12	-5.9	93.1*	-5.6	98.1*	9.8	59.9*	90.8*	99.0*	8.9	>100	Zta DNA confirm=55.2*;EBNA1 counter=-25.5
O=C1c2ccccc2C(=O)c2[nH]c(=O)[nH]c21	3.6	63.6*	-12.5	80.0*	4.6	-0.5	62.1*	75.0*	-2.4	>100
Cc1c(C(=O)c2ccc(F)cc2F)c2ccccn2c1CCC#N	-18.1	39.1*	-33.5	62.7*	-9.4	-19.6	4.0	24.2	9.7	.
CC1(C)N([O-])c2cc([N+](=O)[O-])ccc2[N+]1=O	-18.3	81.9*	-26.0	66.4*	-3.1	-4.0	42.0*	69.6*	2.9	>100
CCc1cc(C(=O)Cc2cnn(-c3ccccc3)c2)c(O)cc1O	-3.1	-11.5	-3.0	1.4	5.9	4.4	.	.	.	.
CC1=NN(c2ccccc2)C(=O)/C1=C\c1cn(-c2ccccc2)nc1C	1.5	6.1	0.6	23.0	8.8	-2.0	.	.	.	.
CC(=O)N(/N=C1\Sc2ccccc2C1=O)c1ccccc1C	-5.0	40.8*	-24.4	89.8*	-5.8	5.3	70.8*	84.8*	11.3	>100
COc1ccc(/C=N/NC(=O)c2nn(-c3ccc(C)c(C)c3)c(=O)c3ccccc23)cc1	-5.6	-3.7	-0.3	13.8	-8.8	-8.3	.	.	.	.
CC1=NN(c2ccc(C)cc2)C(=O)/C1=C\c1ccc(Br)s1	6.8	39.7*	-7.9	89.1*	7.3	26.0	11.9	17.5	4.8	.
CC(NC(=O)c1ccccc1)c1nnc(SCC(=O)NC2CCCC2)n1C (configuration not stated)	-1.5	-3.6	3.9	-0.8	-9.9	3.5	.	.	.	.
COc1cc(C2CC(c3cccs3)=NN2C(=O)CCl)ccc1OC(F)F (configuration not stated)	-7.0	93.9*	-30.7	22.6	11.0	24.2	96.5*	.	.	.
Cc1[nH]n(-c2ccccc2)c(=O)c1C(c1ccc(C(=O)O)cc1)c1c(C)[nH]n(-c2ccccc2)c1=O	6.0	60.5*	7.7	70.6*	-3.9	-12.6	17.5	22.1	5.7	.
Cc1[nH]n(-c2ccccc2)c(=O)c1C(c1cccc([N+](=O)[O-])c1)c1c(C)[nH]n(-c2ccccc2)c1=O	1.9	52.2*	-8.7	64.1*	3.8	2.4	22.6	31.1	6.0	.
COc1ccc2[nH]c(=O)c(CNc3ccccc3C)cc2c1	0.5	-2.2	-14.0	2.1	4.9	-12.1	.	.	.	.
Cc1ccc(NC2CCCN(C(=O)CCN3CCCCO3)C2)cc1C (configuration not stated)	7.1	7.4	-3.9	15.2	2.6	-9.6	.	.	.	.
CC1=NN(c2ccccc2)C(=O)/C1=C\c1cn(CCC#N)nc1-c1ccc(Cl)cc1	8.6	53.2*	-5.1	79.8*	-8.3	1.6	10.0	22.9	12.1	.
C#CCOc1ccc(/C=C2/C(=O)N(c3cccc(C(=O)O)c3)N=C2C)cc1OC	-3.7	70.5*	-6.1	42.6*	-0.8	-0.1	8.5	27.6	19.0	.
O=C(/C=C/c1cc(Br)ccc1F)OCC(=O)N1CCOCC1	10.7	.	0.0	-0.9	.	.	.	.	.	.
COc1ccc(OC)c(Nc2cc3ccccc3c(=O)[nH]2)c1	-3.2	70.7*	-6.0	96.8*	-18.4	-2.5	5.8	94.4*	5.1	>100
O=C1c2ccccc2-c2ccc(C(=O)N3CCOCC3)cc21	0.8	-12.4	0.5	-0.5	3.8	2.4	.	.	.	.
Cc1c(NS(=O)(=O)c2cc(Br)cc3c2N(C(=O)C2CC2)CC3)c(=O)n(-c2ccccc2)n1C	0.8	1.0	-8.2	5.0	14.4	8.4	.	.	.	.
SMILES	proCasp3 act	GSTO1 inh	proCasp7 act	Apaf-1 inh	EBNA-1 inhibitor	ZTA DNA inh	GSTO1 inh conf	Apaf-1 inh conf	Rh110 interf inh	Fluor interf inh	others
COC/C=C/C1=CC2=CC(=O)C(C)(OC(=O)c3cnc4ccccc4n3)C(=O)C2=CN1c1ccccc1 (configuration not stated)	-3.0	37.7*	-9.9	14.7	2.6	-11.9	3.5	.	.	.
COCCN(C(=O)c1cc2c(s1)CCCCC2)c1c(N)n(Cc2ccccc2)c(=O)[nH]c1=O	0.1	-3.7	4.5	14.6	8.5	-0.2	.	.	.	.
CC1(C)Cc2ccccc2C2=NNC(=O)C2=N1	4.3	55.5*	8.0	62.1*	-0.8	-3.4	81.8*	63.9*	2.9	>100
CC(=O)c1ccc(NC2=C(N3CCOCC3)C(=O)c3ccccc3C2=O)cc1	-2.6	39.3*	-13.0	80.1*	-0.3	3.9	8.0	45.5*	1.7	>100
CC1(C(=O)O)CCC(C(=O)Nc2ccc(OC(F)(F)Cl)cc2)C1(C)C (configuration not stated)	4.8	8.8	4.2	11.3	-6.1	-11.2	.	.	.	.
COc1cccc(C(C[N+](=O)[O-])c2c(C)[nH]n(-c3ccccc3)c2=O)c1 (configuration not stated)	-13.7	80.7*	-20.4	97.0*	-2.0	-0.8	4.1	15.9	-7.1	.
Cc1cc(OC(F)F)ccc1NC(=O)Nc1ccc([N+](=O)[O-])cc1	-1.0	-5.7	12.3	6.0	0.9	4.8	.	.	.	.
COc1ccc(S(=O)(=O)N2CCCCC2)cc1NC(=O)CCNC(=O)c1ccc(Cl)cc1	0.1	.	2.4	2.7	.	.	.	.	.	.
